Measured values taken from ChEMBL document CHEMBL3259718, “Identifying structural determinants of potency for analogs of apelin-13: integration of C-terminal truncation with structure-activity” (Bioorg Med Chem, 2014).
Counter-ions that a name gives are not always drawn. Square brackets hold non-standard residues; d marks the D form. Peptide text beside a SMILES is read from it. * marks the point of attachment. hPhe = N[C@@H](CCc1ccccc1)C(=O)O; Nle = CCCC[C@H](N)C(=O)O; Aoc = NCCCCCCCC(=O)O; Tfa = O=C(C(F)(F)F)*

What was measured:
Apelin receptor = molecular target: T1, Apelin receptor (Homo sapiens, UniProt P35414); assay: Agonist activity at APJ receptor (unknown origin) expressed in CHO cells co-expressing with Calphaq16 assessed as calcium mobilization; type: functional, cell-based
T1 sequence (P35414 whole entry): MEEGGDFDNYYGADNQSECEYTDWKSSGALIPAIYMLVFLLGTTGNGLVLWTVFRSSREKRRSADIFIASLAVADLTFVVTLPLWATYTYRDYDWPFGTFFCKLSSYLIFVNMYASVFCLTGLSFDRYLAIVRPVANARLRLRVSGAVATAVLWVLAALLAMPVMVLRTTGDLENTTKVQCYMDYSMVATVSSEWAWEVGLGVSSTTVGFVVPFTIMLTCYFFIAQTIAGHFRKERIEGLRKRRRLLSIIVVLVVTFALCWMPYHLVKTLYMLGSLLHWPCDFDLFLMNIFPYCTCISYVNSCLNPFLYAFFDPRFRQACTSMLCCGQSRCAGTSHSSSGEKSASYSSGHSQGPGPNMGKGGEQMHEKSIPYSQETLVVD

[1] = Retention time of the compound by HPLC analysis; type: physicochemical
In short: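 Analytical reverse-phase HPLC on a peptide C18 column with a 5–45% acetonitrile gradient over 30 min. Identity was confirmed by ESI-MS mass.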

Plasma [2] = assay: Drug metabolism in rat plasma assessed as Ac-R-P-Nle-L-A after 15 to 25 mins by ESI-MS analysis; type: ADME, cell-free
In short: (§1)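 Peptide incubated in rat serum, with aliquots taken over a time course. Samples were run on reverse-phase capillary C18 nano-LC, with mobile phase B rising linearly from 10% to 60% over 55 min at 450 nl/min. Detection was positive-ion nano-ESI Orbitrap MS in data-dependent mode (1 FTMS plus 3 IT-MS/MS cycles, resolution 7500). Fragments were assigned from [M+H]+ masses using peptide ladder predictions.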

Plasma [3] = assay: Drug metabolism in rat plasma assessed as Ac-R-P-Nle after 15 to 25 mins by ESI-MS analysis; type: ADME, cell-free; in short: as §1
[4] = Half life in rat plasma at pH 7.4 by LC-MS/MS analysis; type: ADME, cell-free
In short: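 Peptide incubated in rat plasma adjusted to pH 7.4 at 37 °C, with DMSO kept below 2.5%. Reactions were stopped with acetonitrile at 0, 2, 5, 15, 30 and 60 min and clarified by centrifugation. Parent remaining was quantified by UPLC-MS/MS using MRM.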

Compound	EC50 (Apelin receptor; read-out: EC50) [nM]	Retention_time [1] [min]	also measured
Ac-APRLSHKGPL-NH2	1380	13.2	
CCCC[C@H](NC(=O)[C@H](C)NC(=O)[C@H](C)NC(=O)[C@H](CC(C)C)NC(=O)[C@H](CCCCN)NC(=O)[C@@H]1CCCN1C(=O)[C@H](CCCNC(=N)N)NC(C)=O)C(=O)NCC(=O)N1CCC[C@H]1C(=O)N[C@@H](CC(C)C)C(N)=O (Ac-RPKLAA[Nle]GPL-NH2)	2.2	17.64	
H-QRPRLSHK-NH2	> 3000	12.94	
Ac-KGPMPF-OH			EC50 (Apelin receptor; read-out: pEC50 (converted)): > 31600 nM
Ac-RPKFAAKGPL-NH2	44	13.91	
CCCC[C@H](NC(=O)[C@@H]1CCCN1C(=O)[C@H](CCCNC(=N)N)NC(C)=O)C(=O)N[C@@H](CCc1ccccc1)C(=O)N[C@@H](C)C(=O)N[C@@H](C)C(=O)N[C@@H](CCCCN)C(=O)NCC(=O)N1CCC[C@H]1C(=O)N[C@@H](CC(C)C)C(N)=O (Ac-RP[Nle][hPhe]AAKGPL-NH2)	73	18.37	
H-QRPRLSHKG-NH2	> 3000		
H-QRPRLS-NH2	> 3000	15.93	
Ac-RPRLSHKGPM-NH2	4.4	11.47	
Ac-RARLAAKGPL-NH2	31	13.23	
Ac-RPRLAAAGPL-NH2	637	14.93	
Ac-RPRAAAKGPL-NH2	936	11.33	
CSCC[C@H](NC(=O)[C@@H]1CCCN1C(=O)CNC(=O)[C@H](CCCCN)NC(=O)[C@H](Cc1cnc[nH]1)NC(=O)[C@H](CO)NC(=O)[C@H](CC(C)C)NC(=O)[C@H](CCCNC(=N)N)NC(=O)[C@@H]1CCCN1C(=O)[C@H](CCCNC(=N)N)NC(=O)[C@@H]1CCC(=O)N1)C(=O)N1CCC[C@H]1C(=O)N[C@@H](Cc1ccccc1)C(=O)O		17.44	
H-QRPRLSH-NH2	> 3000	13.49	
Ac-LSHKGPMPF-OH			EC50 (Apelin receptor; read-out: pEC50 (converted)): > 31600 nM
H-QRPRLSHKGP-NH2	2350		
Ac-RPRLSHKGPV-NH2	691	10.84	
Ac-RPRLSHKGPL-NH2	1.9	12.43	
Ac-RPRLAAKGAL-NH2	237	12.37	
CC(=O)N[C@@H](CCCNC(=N)N)C(=O)N1CCC[C@H]1C(=O)N[C@@H](CCCCN)C(=O)N[C@@H](CC(C)C)C(=O)N[C@@H](C)C(=O)N[C@@H](C)C(=O)N[C@@H](CCCCN)C(=O)NCC(=O)N1CCC[C@@H]1C(=O)N[C@@H](CC(C)C)C(N)=O		13.25	EC50 (Apelin receptor; cho, read-out: EC50): 1.7 nM
Ac-RPRLSHKGPF-NH2	4.7	13.43	
Ac-KPRLAAKGPL-NH2	494	13.08	
CC(=O)N[C@@H](CCCNC(=N)N)C(=O)N1CCC[C@H]1C(=O)NCCCCCCCC(=O)N[C@@H](CC(C)C)C(=O)N[C@@H](C)C(=O)N[C@@H](C)C(=O)N[C@@H](C)C(=O)NCC(=O)N1CCC[C@H]1C(=O)N[C@@H](CC(C)C)C(N)=O (Ac-RP[Aoc]LAAAGPL-NH2)	> 3000	22	
CCCC[C@H](NC(=O)[C@@H]1CCCN1C(=O)[C@H](CCCNC(=N)N)NC(C)=O)C(=O)N[C@@H](CC(C)C)C(=O)N[C@@H](C)C(=O)N[C@@H](C)C(=O)N[C@@H](CCCCN)C(=O)NCC(=O)N1CCC[C@H]1C(=O)N[C@@H](CC(C)C)C(N)=O (Ac-RP[Nle]LAAKGPL-NH2)	3.2	16.64	
CCCC[C@H](NC(=O)[C@H](C)NC(=O)[C@H](C)NC(=O)[C@H](CC(C)C)NC(=O)[C@H](CCCC)NC(=O)[C@@H]1CCCN1C(=O)[C@H](CCCNC(=N)N)NC(C)=O)C(=O)NCC(=O)N1CCC[C@H]1C(=O)N[C@@H](CC(C)C)C(N)=O (Ac-RP[Nle]LAA[Nle]GPL-NH2)	33	16.79	Drug metabolism (Plasma [2]): metabolite_detected; Drug metabolism (Plasma [3]): metabolite_detected; half-life [4]: 2 min
CCCC[C@H](NC(=O)[C@@H]1CCCN1C(=O)[C@H](CCCNC(=N)N)NC(C)=O)C(=O)NCCCCCCCC(=O)N[C@@H](C)C(=O)N[C@@H](C)C(=O)N[C@@H](CCCCN)C(=O)NCC(=O)N1CCC[C@H]1C(=O)N[C@@H](CC(C)C)C(N)=O (Ac-RP[Nle][Aoc]AAKGPL-NH2)	539	19.43	
Ac-RPALAAKGPL-NH2	8.9	14.15	
CC(=O)N[C@@H](CCCCNC(=O)C(F)(F)F)C(=O)N1CCC[C@H]1C(=O)N[C@@H](CCCNC(=N)N)C(=O)N[C@@H](CC(C)C)C(=O)N[C@@H](C)C(=O)N[C@@H](C)C(=O)N[C@@H](CCCCN)C(=O)NCC(=O)N1CCC[C@H]1C(=O)N[C@@H](CC(C)C)C(N)=O (Ac-K(Tfa)PRLAAKGPL-NH2)	> 3000	17.23	
Ac-RPRLAAKGPL-NH2	1.1	13.64	
